The record followed here is ChEMBL document CHEMBL1146365, “Synthesis and biological evaluation of new N-(2-hydroxy-4(or 5)-nitro/aminophenyl)benzamides and phenylacetamides as antimicrobial agents” (2007).

In brackets after ≈: the same amount, converted by molar mass.

For assay [1], the system named is Klebsiella pneumoniae. The assay is described as follows: Antibacterial activity against Klebsiella pneumoniae RSHM 574 assessed after 24 hrs by serial dilution method.
Assay [2] concerns Escherichia coli. The assay is described as follows: Antibacterial activity against Escherichia coli isolate assessed after 24 hrs by serial dilution method. In kind it is functional. In a few lines:
(§1)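 Strains were subcultured twice on MHA at 37 °C overnight. Inoculum was diluted from McFarland 0.5 to 10^5 cfu/ml, giving 10^4 cfu/ml in wells. Solvent, medium and organism-only controls were included. Incubated 37 °C, humid chamber, 24 h, in triplicate. MIC = lowest concentration with no macroscopic growth.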

Assay [3] relates to Pseudomonas aeruginosa. The assay is described as follows: Antibacterial activity against Pseudomonas aeruginosa isolate assessed after 24 hrs by serial dilution method. In kind it is functional. The method, boiled down:
as §1

For assay [4], the system named is Candida albicans. The assay is described as follows: Antifungal activity against Candida albicans ATCC 10231 assessed after 48 hrs by serial dilution method. In kind it is functional. The note with it: ATCC 10231, 48 h. The method, boiled down: (§2)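 Broth microdilution per CLSI M27-A in RPMI-1640 with L-glutamine, MOPS-buffered pH 7, with 2-fold compound dilutions. Yeasts were subcultured twice on SDA at 35 °C for 24–48 h. Inoculum was diluted from McFarland 0.5 to 10^4 cfu/ml, giving 10^3 cfu/ml in wells. Incubated 35 °C, humid chamber, 48 h, in triplicate. MIC = lowest concentration with no macroscopic growth.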

Assay [5] has as its system Escherichia coli. The assay can be described thus: Antibacterial activity against Escherichia coli ATCC assessed after 24 hrs by serial dilution method.
Assay [6] has as its system Staphylococcus aureus. The assay is described as follows: Antibacterial activity against Staphylococcus aureus ATCC 25923 assessed after 24 hrs by serial dilution method. The note with it: ATCC 25923, 24 h. In kind it is functional. The method, boiled down:
as §1

The test system of assay [7] is Bacillus subtilis. The assay can be described thus: Antibacterial activity against drug-resistant Bacillus subtilis assessed after 24 hrs by serial dilution method.
For assay [8], the system named is Staphylococcus aureus. The assay can be described thus: Antibacterial activity against drug-resistant Staphylococcus aureus assessed after 24 hrs by serial dilution method.
The test system of assay [9] is Candida albicans. The assay can be described thus: Antifungal activity against Candida albicans isolate assessed after 48 hrs by serial dilution method. In kind it is functional. In a few lines: as §2
In assay [10] the test system is Pseudomonas aeruginosa. The assay can be described thus: Antibacterial activity against Pseudomonas aeruginosa ATCC […] assessed after 24 hrs by serial dilution method.
Assay [11] relates to Klebsiella pneumoniae. The assay can be described thus: Antibacterial activity against Klebsiella pneumoniae isolate assessed after 24 hrs by serial dilution method. In kind it is functional. The method, boiled down: as §1
For assay [12], the system named is Bacillus subtilis. The assay is described as follows: Antibacterial activity against Bacillus subtilis ATCC 6633 assessed after 24 hrs by serial dilution method. The following applies: ATCC 6633, 24 h. In kind it is functional. In a few lines:
as §1

On to `Nc1ccc(NC(=O)c2ccc(F)cc2)c(O)c1`, for which the MIC (as a rule, the lowest concentration found to suppress growth) in assay [1] worked out at 125 µg/mL (≈ 508 µM); in assay [2], 250 µg/mL (≈ 1020 µM); in assay [3] it was 250 µg/mL (≈ 1020 µM); in assay [4] it was 125 µg/mL (≈ 508 µM); in assay [5] it was 250 µg/mL (≈ 1020 µM); in assay [6] it was 62.5 µg/mL (≈ 254 µM). The MIC in assay [7] came to 125 µg/mL (≈ 508 µM); in assay [8], 15.6 µg/mL (≈ 63.4 µM); in assay [9] it was 125 µg/mL (≈ 508 µM); in assay [10], 125 µg/mL (≈ 508 µM); in assay [11] it was 250 µg/mL (≈ 1020 µM); in [12], 125 µg/mL (≈ 508 µM).
`Nc1ccc(O)c(NC(=O)c2ccc(F)cc2)c1`: the MIC in assay [1] turned out to be 62.5 µg/mL (≈ 254 µM); in assay [2], 125 µg/mL (≈ 508 µM); in [3] it was 125 µg/mL (≈ 508 µM); in [4], 62.5 µg/mL (≈ 254 µM); in [5] it was 125 µg/mL (≈ 508 µM); in assay [6], 15.6 µg/mL (≈ 63.4 µM). Besides, the MIC worked out at 62.5 µg/mL (≈ 254 µM) in [7]; 15.6 µg/mL (≈ 63.4 µM) in [8]; 62.5 µg/mL (≈ 254 µM) in [9]; 62.5 µg/mL (≈ 254 µM) in [10]; 125 µg/mL (≈ 508 µM) in [11]; 62.5 µg/mL (≈ 254 µM) in [12].
Consider `Nc1ccc(NC(=O)Cc2ccc(Br)cc2)c(O)c1`, for which the MIC in assay [1] was determined as 125 µg/mL (≈ 389 µM); in assay [2], 125 µg/mL (≈ 389 µM); in assay [3] it was 250 µg/mL (≈ 778 µM); in assay [4], 125 µg/mL (≈ 389 µM); in assay [5], 125 µg/mL (≈ 389 µM); in assay [6] it was 125 µg/mL (≈ 389 µM). For the same compound, the MIC in assay [7] stood at 125 µg/mL (≈ 389 µM); in assay [8], 31.2 µg/mL (≈ 97.3 µM); in assay [9], 250 µg/mL (≈ 778 µM); in assay [10], 250 µg/mL (≈ 778 µM); in assay [11], 125 µg/mL (≈ 389 µM); in [12], 125 µg/mL (≈ 389 µM).
With `CCc1ccc(C(=O)Nc2ccc(N)cc2O)cc1`, the MIC was 125 µg/mL (≈ 488 µM) in assay [1]; 250 µg/mL (≈ 975 µM) in assay [2]; 250 µg/mL (≈ 975 µM) in [3]; 125 µg/mL (≈ 488 µM) in assay [4]; 125 µg/mL (≈ 488 µM) in [5]; 125 µg/mL (≈ 488 µM) in assay [6]. Moreover, the MIC in assay [7] was 31.2 µg/mL (≈ 122 µM); in assay [8] it was 7.8 µg/mL (≈ 30.4 µM); in assay [9] it was 125 µg/mL (≈ 488 µM); in [10] it was 250 µg/mL (≈ 975 µM); in assay [11] it was 250 µg/mL (≈ 975 µM); in assay [12], 250 µg/mL (≈ 975 µM).
On to `CO[C@H]1/C=C/O[C@@]2(C)Oc3c(C)c(O)c4c(O)c(c(/C=N/N5CCN(C)CC5)c(O)c4c3C2=O)NC(=O)/C(C)=C\C=C\[C@H](C)[C@H](O)[C@@H](C)[C@@H](O)[C@@H](C)[C@H](OC(C)=O)[C@@H]1C` [RIFAMPIN], for which the minimum inhibitory concentration (MIC) in assay [1] is 16 µg/mL (≈ 19.4 µM); in assay [2], 62.5 µg/mL (≈ 75.9 µM); in [3], 32 µg/mL (≈ 38.9 µM); in [5], more than 4100 µg/mL; in assay [6], more than 4100 µg/mL; in [7] it was 256 µg/mL (≈ 311 µM). Besides, the MIC worked out at 512 µg/mL (≈ 622 µM) in assay [8], 32 µg/mL (≈ 38.9 µM) in assay [10] and 256 µg/mL (≈ 311 µM) in assay [11].
As to `CC(C)(C)c1ccc(C(=O)Nc2ccc([N+](=O)[O-])cc2O)cc1`, the MIC came out at 125 µg/mL (≈ 398 µM) in assay [1]; 250 µg/mL (≈ 795 µM) in assay [2]; 250 µg/mL (≈ 795 µM) in assay [3]; 250 µg/mL (≈ 795 µM) in assay [4]; 125 µg/mL (≈ 398 µM) in [5]; 7.8 µg/mL (≈ 24.8 µM) in [6]. The MIC in assay [7] is 15.6 µg/mL (≈ 49.6 µM); in [8] it was 1.95 µg/mL (≈ 6.2 µM); in assay [9] it was 125 µg/mL (≈ 398 µM); in assay [10], 125 µg/mL (≈ 398 µM); in assay [11] it was 250 µg/mL (≈ 795 µM); in assay [12] it was 7.8 µg/mL (≈ 24.8 µM).
On to `Nc1ccc(NC(=O)Cc2ccc(F)cc2)c(O)c1`, for which the minimum inhibitory concentration (MIC) is 125 µg/mL (≈ 480 µM) in [1]; 125 µg/mL (≈ 480 µM) in assay [2]; 125 µg/mL (≈ 480 µM) in assay [3]; 125 µg/mL (≈ 480 µM) in assay [4]; 62.5 µg/mL (≈ 240 µM) in assay [5]; 125 µg/mL (≈ 480 µM) in [6]. The minimal inhibitory concentration (MIC) in [7] is 62.5 µg/mL (≈ 240 µM); in [8], 62.5 µg/mL (≈ 240 µM); in assay [9] it was 125 µg/mL (≈ 480 µM); in [10] it was 125 µg/mL (≈ 480 µM); in [11], 125 µg/mL (≈ 480 µM); in assay [12] it was 250 µg/mL (≈ 961 µM).
As for `CCc1ccc(C(=O)Nc2cc([N+](=O)[O-])ccc2O)cc1`, the MIC turned out to be 250 µg/mL (≈ 873 µM) in assay [1]; 250 µg/mL (≈ 873 µM) in assay [2]; 250 µg/mL (≈ 873 µM) in [3]; 125 µg/mL (≈ 437 µM) in [4]; 125 µg/mL (≈ 437 µM) in assay [5]; 7.8 µg/mL (≈ 27.2 µM) in [6]. Also, the MIC in assay [7] is 31.2 µg/mL (≈ 109 µM); in [8], 7.8 µg/mL (≈ 27.2 µM); in [9], 62.5 µg/mL (≈ 218 µM); in assay [10], 62.5 µg/mL (≈ 218 µM); in assay [11], 125 µg/mL (≈ 437 µM); in assay [12], 3.9 µg/mL (≈ 13.6 µM).
With `CCc1ccc(C(=O)Nc2cc(N)ccc2O)cc1`, the MIC in assay [1] was 62.5 µg/mL (≈ 244 µM); in [2] it was 125 µg/mL (≈ 488 µM); in assay [3] it was 125 µg/mL (≈ 488 µM); in [4], 62.5 µg/mL (≈ 244 µM); in assay [5], 125 µg/mL (≈ 488 µM); in assay [6], 15.6 µg/mL (≈ 60.9 µM). For the same compound, the MIC was found to be 31.2 µg/mL (≈ 122 µM) in [7]; 15.6 µg/mL (≈ 60.9 µM) in assay [8]; 62.5 µg/mL (≈ 244 µM) in [9]; 62.5 µg/mL (≈ 244 µM) in assay [10]; 62.5 µg/mL (≈ 244 µM) in assay [11]; 62.5 µg/mL (≈ 244 µM) in [12].
